Assay results taken from ChEMBL document CHEMBL1123469, “Synthesis and activity of 6-aryl-3-(hydroxypolymethyleneamino)pyridazines in animal models of epilepsy” (1986).

What was measured:
Type in all cases: functional
Mus musculus [1] = experiment: Anticonvulsant activity in tonic seizures when administered orally in mice; conditions: po
Papio hamadryas = organism: Papio hamadryas; experiment: Antagonist activity to generalized seizures Photically induced seizures in senegalese Papio papio baboons
How it was run: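 Naturally photosensitive baboons of both sexes (4-7 kg) were dosed orally, test compounds in dilute HCl (pH 3) and references in 5% gum tragacanth, at 4 mL/kg. They were photically stimulated at hourly intervals afterwards, and the myoclonic response was graded after Killam. Threshold active dose is the first dose that protected at least two of four animals for at least 2 h.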

Mus musculus [2] = experiment: Compound was evaluated for the sedative properties by the rotarod test when 100 mg/Kg was administered in mice
How it was run: (§1)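 Motor coordination was tested on the rotorod in groups of 10 female Swiss CD1 mice (18-23 g). Drug or vehicle was given orally, test compounds in dilute HCl (pH 3), 60 min before testing.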

Rattus norvegicus = organism: Rattus norvegicus; experiment: Antagonist activity to generalized seizures kindled amygdaloid seizures in rats
How it was run: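 Male Sprague-Dawley rats (200-500 g), groups of 10, carried platinum electrodes in the right basolateral amygdala. They counted as kindled after stage-5 seizures on 3 consecutive days at 30-90 μA. A control stimulation was followed by an oral dose (5 mL/kg) and restimulation 1 h later. After-discharge duration and Racine seizure stage were compared with vehicle.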

Mus musculus [3] = experiment: Anticonvulsant activity in Clonic seizures when administered orally in mice; conditions: po
How it was run: (§2)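 Female Swiss CD1 mice (18-23 g) were dosed orally at 20 mL/kg, test compounds in dilute HCl (pH 3) and references in gum tragacanth. Protection against bicuculline- or pentylenetetrazole-induced clonic/tonic seizures and lethality was scored.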

Mus musculus [4] = experiment: Compound was evaluated for Bicuculline-induced seizures (anticonvulsant activity)when administered orally in mice; conditions: po
How it was run: (§3)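 Female Swiss albino CD1 mice (18-23 g), oral dosing (20 mL/kg); test compounds dissolved in dilute HCl (pH 3), reference drugs suspended in 5% gum tragacanth. Bicuculline challenge, scoring protection from seizures and from lethality. […] Weakly active agents reported as percent protected at the stated dose.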

Mus musculus [5] = experiment: Compound was evaluated for Bicuculline-induced lethality (anticonvulsant activity) when administered 20 mg/Kg orally in mice; how it was run: as §3
Mus musculus [6] = experiment: Anticonvulsant activity in Maximal electroshock (MES) when administered orally in mice; conditions: po
How it was run: (§4)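 Female Swiss CD1 mice (18-23 g), groups of 10, were dosed orally at 20 mL/kg. Test compounds were given in dilute HCl (pH 3) and references in 5% gum tragacanth, 60 min before a 60-V alternating current for 0.3 s through corneal electrodes. Protection meant abolition of the hindlimb tonic extensor component.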

Mus musculus [7] = experiment: Compound was evaluated for anticonvulsant activity when administered 1 mg/kg orally in mice Maximal electroshock (MES); conditions: route oral; how it was run: as §4
Mus musculus [8] = experiment: Compound was evaluated for the sedative property by the rotarod test at 1 mg/kg; how it was run: as §1
Mus musculus [9] = experiment: Compound was evaluated for Bicuculline-induced seizures (anticonvulsant activity) when administered 1 mg/kg orally in mice; conditions: route oral; how it was run: as §3
Mus musculus [10] = experiment: Compound was evaluated for anticonvulsant activity when administered 10 mg/kg orally in mice Maximal electroshock (MES); conditions: route oral; how it was run: as §4
Mus musculus [11] = experiment: Compound was evaluated for the sedative property by the rotarod test at 10 mg/kg; how it was run: as §1
Mus musculus [12] = experiment: Compound was evaluated for Bicuculline-induced seizures (anticonvulsant activity) when administered 10 mg/kg orally in mice; conditions: route oral; how it was run: as §3
Mus musculus [13] = experiment: Evaluated for Bicuculline-induced lethality (anticonvulsant activity) when administered orally in mice.; conditions: po; how it was run: as §3
Mus musculus [14] = experiment: Compound was evaluated for the sedative property by the rotarod test at 150 mg/kg; how it was run: as §1
Mus musculus [15] = experiment: Compound was evaluated for the sedative property by the rotarod test at 20 mg/kg; how it was run: as §1
Mus musculus [16] = experiment: Evaluated for anticonvulsant activity when administered orally in mice by Maximal electroshock (MES).; conditions: po; how it was run: as §4
Mus musculus [17] = experiment: Evaluated for Bicuculline-induced seizures (anticonvulsant activity) when administered orally in mice.; conditions: po; how it was run: as §2

Q: How did the ED50 (Mus musculus [1]) turn out when `O=C1NC(=O)C(c2ccccc2)(c2ccccc2)N1` [PHENYTOIN] was run?
A: 7 mg/kg

Q: What about the Threshold active dose (Papio hamadryas) of the same compound?
A: 50 mg/kg

Q: And the Protected (Mus musculus [2])?
A: 30%

Q: What about the Threshold active dose (Rattus norvegicus) of the same compound?
A: 20 mg/kg

Q: What about the ED50 (Mus musculus [3]) of the same compound?
A: > 80 mg/kg

Q: What about the ED50 (Mus musculus [4]) of the same compound?
A: 11 mg/kg

Q: What about the Protected (Mus musculus [5]) of the same compound?
A: 25%

Q: What about the ED50 (Mus musculus [6]) of the same compound?
A: 23 mg/kg

Q: For `CN(C)C(=O)OC1CCN(c2ccc(-c3ccc(Cl)cc3Cl)nn2)CC1`, which Protected (Mus musculus [7]) is on record?
A: 66%

Q: What about the Protected (Mus musculus [8]) of the same compound?
A: 20%

Q: And the Protected (Mus musculus [9])?
A: 30%

Q: Which Protected (Mus musculus [10]) does the source give for `OC1CCN(c2ccc(-c3ccccn3)nn2)CC1` here?
A: 0%

Q: What about the Protected (Mus musculus [11]) of the same compound?
A: 20%

Q: What about the Protected (Mus musculus [12]) of the same compound?
A: 0%

Q: Which ED50 (Mus musculus [13]) does the source give for `OC1CCN(c2ccc(-c3cc(Cl)ccc3Cl)nn2)CC1` here?
A: 101 mg/kg

Q: What about the Protected (Mus musculus [14]) of the same compound?
A: 10%

Q: What does the source list for `O=C1CCN(c2ccc(-c3ccc(Cl)cc3Cl)nn2)CC1`?
A: ED50 (Mus musculus [13]): 7 mg/kg; Protected (Mus musculus [15]): 50%; ED50 (Mus musculus [16]): 5 mg/kg; ED50 (Mus musculus [17]): 7.3 mg/kg
